Measured values reported in ChEMBL document CHEMBL3861959, “Synthesis and antiproliferative evaluation of novel 2-(4H-1,2,4-triazole-3-ylthio)acetamide derivatives as inducers of apoptosis in cancer cells” (Eur J Med Chem, 2016).

What was measured:
[1] = Cytotoxicity against human OVCAR8 cells assessed as cell growth at 10^-5 M after 48 hrs by SRB assay relative to control; format: functional; settings: OVCAR-8, 48 h, read-out: Activity
How it was run: (§1)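 NCI single-dose primary screen run under the US NCI protocol. Compounds tested at 10 µM across the 60-cell-line panel, with growth percent reported for each line.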

[2] = Cytotoxicity against human A498 cells assessed as cell growth at 10^-5 M after 48 hrs by SRB assay relative to control; format: functional; settings: A498, 48 h, read-out: Activity; how it was run: as §1
[3] = Cytotoxicity against human IGROV1 cells assessed as cell growth at 10^-5 M after 48 hrs by SRB assay relative to control; format: functional; settings: IGROV-1, 48 h, read-out: Activity; how it was run: as §1
[4] = Cytotoxicity against human SF295 cells assessed as cell growth at 10^-5 M after 48 hrs by SRB assay relative to control; format: functional; settings: SF-295, 48 h, read-out: Activity; how it was run: as §1
[5] = Cytotoxicity against human Caki1 cells assessed as cell growth at 10^-5 M after 48 hrs by SRB assay relative to control; format: functional; settings: CAKI-1, 48 h, read-out: Activity; how it was run: as §1
[6] = Cytotoxicity against human PC3 cells assessed as cell growth at 10^-5 M after 48 hrs by SRB assay relative to control; format: functional; settings: PC-3, 48 h, read-out: Activity; how it was run: as §1
[7] = Cytotoxicity against mouse NIH/3T3 cells assessed as decrease in cell survival after 48 hrs by MTT assay; format: toxicity, NIH3T3
[8] = Cytotoxicity against human HOP92 cells assessed as cell growth at 10^-5 M after 48 hrs by SRB assay relative to control; format: functional; settings: HOP-92, 48 h, read-out: Activity; how it was run: as §1
[9] = Cytotoxicity against human BT549 cells assessed as cell growth at 10^-5 M after 48 hrs by SRB assay relative to control; format: functional; settings: BT-549, 48 h, read-out: Activity; how it was run: as §1
[10] = Cytotoxicity against human OVCAR3 cells assessed as cell growth at 10^-5 M after 48 hrs by SRB assay relative to control; format: functional; settings: OVCAR-3, 48 h, read-out: Activity; how it was run: as §1
[11] = Cytotoxicity against human HT-29 cells assessed as cell growth at 10^-5 M after 48 hrs by SRB assay relative to control; format: functional; settings: HT-29, 48 h, read-out: Activity; how it was run: as §1
[12] = Antiviral activity against HIV2 ROD infected in human MT4 cells assessed as protection against virus-induced cytopathic effect after 5 days MTT assay; format: functional, cell-based, Human immunodeficiency virus type 2 (ISOLATE ROD); settings: Human immunodeficiency virus 2, MT4, 120 h
How it was run: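 HIV-1 strain IIIB and HIV-2 strain ROD in MT-4 cells, MTT-based. Test compounds in serial five-fold dilutions, in triplicate wells run alongside mock-infected cells, with untreated infected and mock controls. MT-4 cells resuspended at 6 × 10^5 cells/mL. Absorbance read at 540 and 690 nm, median OD of three wells. EC50 is the 50% effective concentration.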

[13] = Cytotoxicity against human SNB75 cells assessed as cell growth at 10^-5 M after 48 hrs by SRB assay relative to control; format: functional; settings: SNB-75, 48 h, read-out: Activity
How it was run: (§2)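 Single-dose NCI 60-cell-line screen run under the US NCI protocol. Compounds tested at 10 µM. Read-out is growth percent for each cell line.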

[14] = Selectivity index, ratio of CC50 for human MT4 cells to EC50 for HIV1 3B; format: toxicity, cell-based; settings: read-out: Ratio CC50/EC50
How it was run: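 HIV-1 IIIB and HIV-2 ROD tested in MT-4 cells by MTT. Serial fivefold dilutions of compound added to triplicate mock- and virus-infected wells. MT-4 cells at 6 × 10^5 cells/mL. Absorbance read at 540/690 nm; median OD of three wells used. CC50 is the concentration reducing mock-infected OD540 by 50%. […]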

[15] = Cytotoxicity against human ACHN cells assessed as cell growth at 10^-5 M after 48 hrs by SRB assay relative to control; format: functional; settings: read-out: Activity; how it was run: as §1
[16] = Cytotoxicity against human TK10 cells assessed as cell growth at 10^-5 M after 48 hrs by SRB assay relative to control; format: functional; settings: TK-10, 48 h, read-out: Activity; how it was run: as §2
[17] = Cytotoxicity against human NCI-H522 cells assessed as cell growth at 10^-5 M after 48 hrs by SRB assay relative to control; format: functional; settings: NCI-H522, 48 h, read-out: Activity; how it was run: as §1
[18] = Cytotoxicity against human OVCAR5 cells assessed as cell growth at 10^-5 M after 48 hrs by SRB assay relative to control; format: functional; settings: OVCAR-5, 48 h, read-out: Activity; how it was run: as §1
[19] = Cytotoxicity against human NCI-ADR-RES cells assessed as cell growth at 10^-5 M after 48 hrs by SRB assay relative to control; format: functional; settings: read-out: Activity; how it was run: as §1
[20] = Cytotoxicity against human CCRF-CEM cells assessed as cell growth at 10^-5 M after 48 hrs by SRB assay relative to control; format: functional; settings: read-out: Activity; how it was run: as §1
[21] = Cytotoxicity against human K562 cells assessed as cell growth at 10^-5 M after 48 hrs by SRB assay relative to control; format: functional; settings: K562, 48 h, read-out: Activity; how it was run: as §1
[22] = Cytotoxicity against human SK-MEL-5 cells assessed as cell growth at 10^-5 M after 48 hrs by SRB assay relative to control; format: functional; settings: SK-MEL-5, 48 h, read-out: Activity; how it was run: as §2
[23] = Cytotoxicity against human HOP62 cells assessed as cell growth at 10^-5 M after 48 hrs by SRB assay relative to control; format: functional; settings: HOP-62, 48 h, read-out: Activity; how it was run: as §1
[24] = Cytotoxicity against human DU145 cells assessed as cell growth at 10^-5 M after 48 hrs by SRB assay relative to control; format: functional; settings: DU-145, 48 h, read-out: Activity; how it was run: as §1
[25] = Cytotoxicity against human UO31 cells assessed as cell growth at 10^-5 M after 48 hrs by SRB assay relative to control; format: functional; settings: UO-31, 48 h, read-out: Activity; how it was run: as §2
[26] = Cytotoxicity against human MDA-MB-231 cells assessed as cell growth at 10^-5 M after 48 hrs by SRB assay relative to control; format: functional; settings: MDA-MB-231, 48 h, read-out: Activity; how it was run: as §1
[27] = Cytotoxicity against human UACC257 cells assessed as cell growth at 10^-5 M after 48 hrs by SRB assay relative to control; format: functional; settings: UACC-257, 48 h, read-out: Activity; how it was run: as §2
[28] = Cytotoxicity against human SKOV3 cells assessed as cell growth at 10^-5 M after 48 hrs by SRB assay relative to control; format: functional; settings: SK-OV-3, 48 h, read-out: Activity; how it was run: as §2
[29] = Cytotoxicity against human T47D cells assessed as cell growth at 10^-5 M after 48 hrs by SRB assay relative to control; format: functional; settings: read-out: Activity; how it was run: as §2
[30] = Cytotoxicity against human COLO205 cells assessed as cell growth at 10^-5 M after 48 hrs by SRB assay relative to control; format: functional; settings: COLO 205, 48 h, read-out: Activity; how it was run: as §1
[31] = Cytotoxicity against human MDA-MB-468 cells assessed as cell growth at 10^-5 M after 48 hrs by SRB assay relative to control; format: functional; settings: MDA-MB-468, 48 h, read-out: Activity; how it was run: as §1
[32] = Cytotoxicity against human MOLT4 cells assessed as cell growth at 10^-5 M after 48 hrs by SRB assay relative to control; format: functional; settings: MOLT-4, 48 h, read-out: Activity; how it was run: as §1

Structure (SMILES)	growth at 10 µM [1] [%]	growth at 10 µM [2] [%]	growth at 10 µM [3] [%]	growth at 10 µM [4] [%]	growth at 10 µM [5] [%]	growth at 10 µM [6] [%]	IC50 at 48 h [7] [µg/mL]	growth at 10 µM [8] [%]	growth at 10 µM [9] [%]	growth at 10 µM [10] [%]	growth at 10 µM [11] [%]	EC50 [12] [µg/mL]	growth at 10 µM [13] [%]	selectivity ratio [14]	growth at 10 µM [15] [%]	growth at 10 µM [16] [%]	growth at 10 µM [17] [%]	growth at 10 µM [18] [%]	growth at 10 µM [19] [%]	growth at 10 µM [20] [%]	further results
Cc1ccc(C(C)C)c(OCc2nnc(SCC(=O)Nc3ccc(S(N)(=O)=O)cc3)n2Cc2ccccc2)c1	41.1	74.7	90.1	70.7	81.1	31.1	> 100	75.2	65.8	74.7	72.4	> 13	93.8	< 1	76	94	75.3	99.4	77.1	35.6	growth at 10 µM [21]: 78.4%; growth at 10 µM [22]: 50.3%; growth at 10 µM [23]: 79.1%; growth at 10 µM [24]: 82.3%; growth at 10 µM [25]: 42.7%; growth at 10 µM [26]: 69.1%; growth at 10 µM [27]: 89%; growth at 10 µM [28]: 109%; growth at 10 µM [29]: 33.3%; growth at 10 µM [30]: 90.2%; growth at 10 µM [31]: 70.5%; growth at 10 µM [32]: 45.2%
Cc1ccc(C(C)C)c(OCc2nnc(SCC(=O)Nc3ccc(Cl)cc3)n2Cc2ccccc2)c1	67.3	78	69.4	88.1	93.9	71.9	> 100	78	97.4	63.9	70	> 65.9	93.6	< 1	41.6	71.9	90.4	93.2	69.1	72.7	growth at 10 µM [21]: 97.5%; growth at 10 µM [22]: 90.5%; growth at 10 µM [23]: 81.2%; growth at 10 µM [24]: 90.5%; growth at 10 µM [25]: 53.6%; growth at 10 µM [26]: 75.7%; growth at 10 µM [27]: 105%; growth at 10 µM [28]: 109%; growth at 10 µM [29]: 78.6%; growth at 10 µM [30]: 78.2%; growth at 10 µM [31]: 72.3%; growth at 10 µM [32]: 73.7%
CC(=O)Nc1ccc(OCc2nnc(SCC(=O)Nc3ccc(Br)cc3)n2Cc2ccccc2)cc1	84.8	82.1	83.2	80.2	72.5	54.2	> 100	70.9	72.4	102	93.9	> 3.99	103	≤ 1	58.6	87.1	71.2	92	68.2	56.3	growth at 10 µM [21]: 28.9%; growth at 10 µM [22]: 69.8%; growth at 10 µM [23]: 90.3%; growth at 10 µM [24]: 72.6%; growth at 10 µM [25]: 52.8%; growth at 10 µM [26]: 75%; growth at 10 µM [27]: 98.4%; growth at 10 µM [28]: 110%; growth at 10 µM [29]: 69.6%; growth at 10 µM [30]: 105%; growth at 10 µM [31]: 77.8%; growth at 10 µM [32]: 64.7%
